Tests used:
D(1A) dopamine receptor = D(1A) dopamine receptor (Rattus norvegicus, UniProt P18901); test: Displacement of [3H]cis-flupenthixol from Dopamine receptor D1 in rat brain; type: tissue-based
[1] = Displacement of [3H]flunitrazepam from GABA-A benzodiazepine receptor of rat brain
Outline: (§1)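 Rat brain radioligand displacement binding. IC50 values (μM) were derived by nonlinear regression from four or five concentrations of compound.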

[2] = biological target: Serotonin 1 (5-HT1) receptor (Rattus norvegicus, UniProt P28564+P30940+P19327+P28565); test: Displacement of [3H]5-HT from serotonin-1 neurotransmitter receptor in rat brain; type: tissue-based; outline: as §1
Monkey = test: Inhibition of Sidman avoidance in squirrel monkeys after the compound administered through perorally; type: functional; conditions: in Saimiri, po
Outline: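 Oral dosing in squirrel monkeys trained on continuous (Sidman) avoidance responding. ED50 reported ± SEM.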

[3] = biological target: T1, Adrenergic receptor alpha-1 (Rattus norvegicus, UniProt P15823+P23944+P43140); test: Displacement of [3H]WB-4101 from alpha-1 adrenergic receptor in rat brain; type: tissue-based; outline: as §1
T1 sequence (P15823 whole entry): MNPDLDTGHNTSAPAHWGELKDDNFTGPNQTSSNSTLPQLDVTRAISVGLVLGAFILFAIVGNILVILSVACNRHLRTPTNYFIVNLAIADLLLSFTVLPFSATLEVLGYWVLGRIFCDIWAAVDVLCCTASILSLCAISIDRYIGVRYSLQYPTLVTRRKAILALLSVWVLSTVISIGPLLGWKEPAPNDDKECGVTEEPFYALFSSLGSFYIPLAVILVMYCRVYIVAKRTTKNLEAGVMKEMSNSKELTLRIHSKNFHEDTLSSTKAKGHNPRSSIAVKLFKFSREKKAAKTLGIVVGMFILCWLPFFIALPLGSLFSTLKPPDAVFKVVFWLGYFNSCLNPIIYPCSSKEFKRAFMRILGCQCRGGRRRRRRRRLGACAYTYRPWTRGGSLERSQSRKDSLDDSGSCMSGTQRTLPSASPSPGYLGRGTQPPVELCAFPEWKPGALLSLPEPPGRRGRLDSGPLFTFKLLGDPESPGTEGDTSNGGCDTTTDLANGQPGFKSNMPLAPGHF
T1 sequence (P23944 whole entry): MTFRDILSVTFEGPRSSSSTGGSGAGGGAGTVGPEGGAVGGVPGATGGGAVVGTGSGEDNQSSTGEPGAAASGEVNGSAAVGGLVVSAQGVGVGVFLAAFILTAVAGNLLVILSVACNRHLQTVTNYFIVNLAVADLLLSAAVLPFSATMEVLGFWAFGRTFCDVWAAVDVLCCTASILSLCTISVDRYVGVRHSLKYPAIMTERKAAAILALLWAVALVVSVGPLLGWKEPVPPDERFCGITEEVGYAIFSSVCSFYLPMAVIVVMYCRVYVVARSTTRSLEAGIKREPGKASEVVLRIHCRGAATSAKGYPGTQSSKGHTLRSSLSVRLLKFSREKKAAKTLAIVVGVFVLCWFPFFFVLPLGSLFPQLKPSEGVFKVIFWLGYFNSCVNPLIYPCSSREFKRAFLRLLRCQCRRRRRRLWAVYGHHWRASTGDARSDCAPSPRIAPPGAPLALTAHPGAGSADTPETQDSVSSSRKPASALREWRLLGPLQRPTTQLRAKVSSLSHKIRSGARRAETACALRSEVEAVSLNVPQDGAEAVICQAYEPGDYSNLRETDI
T1 sequence (P43140 whole entry): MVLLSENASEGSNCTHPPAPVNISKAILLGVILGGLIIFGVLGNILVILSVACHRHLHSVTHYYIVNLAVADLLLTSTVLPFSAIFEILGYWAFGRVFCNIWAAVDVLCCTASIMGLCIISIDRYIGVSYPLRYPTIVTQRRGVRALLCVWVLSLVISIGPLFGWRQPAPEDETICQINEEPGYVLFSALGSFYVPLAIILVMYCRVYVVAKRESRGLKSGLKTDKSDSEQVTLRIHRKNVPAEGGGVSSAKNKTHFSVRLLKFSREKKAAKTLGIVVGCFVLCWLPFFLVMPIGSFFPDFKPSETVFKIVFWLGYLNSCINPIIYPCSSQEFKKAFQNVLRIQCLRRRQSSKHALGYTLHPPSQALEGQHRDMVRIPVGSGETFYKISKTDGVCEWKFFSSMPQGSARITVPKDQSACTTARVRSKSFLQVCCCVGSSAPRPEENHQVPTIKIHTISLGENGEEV

[4] = biological target: Voltage-gated L-type calcium channel (Rattus norvegicus, UniProt P22002+Q02485+P27732); test: Displacement of [3H]nitrendipine from L-type [Ca2+] channel of rat brain; type: tissue-based
[5] = biological target: Muscarinic acetylcholine receptor; test: Displacement of [3H]quinuclidinyl benzilate(QNB) from Muscarinic acetylcholine receptor in rat brain; type: tissue-based; outline: as §1
[6] = biological target: Beta-1 adrenergic receptor (Rattus norvegicus, UniProt P18090); test: Displacement of [3H]DHA (Dihydroalprenolol) from beta-1 adrenergic receptor in rat brain; type: tissue-based; outline: as §1
Sequence of Beta-1 adrenergic receptor (P18090 whole entry): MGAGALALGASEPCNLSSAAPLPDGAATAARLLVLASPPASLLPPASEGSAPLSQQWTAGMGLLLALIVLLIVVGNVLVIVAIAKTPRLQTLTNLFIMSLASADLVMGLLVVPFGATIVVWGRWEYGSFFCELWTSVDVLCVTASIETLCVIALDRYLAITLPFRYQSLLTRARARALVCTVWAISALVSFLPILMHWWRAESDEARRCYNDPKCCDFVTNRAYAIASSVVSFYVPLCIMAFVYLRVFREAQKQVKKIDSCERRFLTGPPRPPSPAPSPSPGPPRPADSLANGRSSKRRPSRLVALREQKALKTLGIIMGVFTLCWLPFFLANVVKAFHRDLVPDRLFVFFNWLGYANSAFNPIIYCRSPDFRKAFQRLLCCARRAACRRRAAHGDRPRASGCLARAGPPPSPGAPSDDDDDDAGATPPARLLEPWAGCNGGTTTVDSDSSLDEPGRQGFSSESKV

[7] = biological target: Serotonin 2 (5-HT2) receptor (Rattus norvegicus, UniProt P30994+P08909+P14842); test: Displacement of [3H]spiroperidol from 5-hydroxytryptamine 2 receptor in rat brain; type: tissue-based; outline: as §1
Adenosine receptor A1 = biological target: T2, Adenosine receptor A1 (Rattus norvegicus, UniProt P25099); test: Displacement of [3H]CHA (N6-Cyclohexyl adenosine) from adenosine A1 receptor in rat brain; type: tissue-based; outline: as §1
T2 sequence (P25099 whole entry): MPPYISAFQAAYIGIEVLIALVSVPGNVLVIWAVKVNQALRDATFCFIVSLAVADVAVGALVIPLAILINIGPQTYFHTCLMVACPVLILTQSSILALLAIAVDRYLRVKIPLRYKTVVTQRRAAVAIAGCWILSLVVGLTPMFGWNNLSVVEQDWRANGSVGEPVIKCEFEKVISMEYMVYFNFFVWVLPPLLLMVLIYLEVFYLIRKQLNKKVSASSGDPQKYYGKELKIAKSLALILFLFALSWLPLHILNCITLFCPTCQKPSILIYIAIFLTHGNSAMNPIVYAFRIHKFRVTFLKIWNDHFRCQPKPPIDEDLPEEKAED

Rattus norvegicus [8] = test: Inhibition of locomotion in rats after the compound administered through perorally; type: functional; conditions: po
Outline: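 Oral dosing in rats, with spontaneous locomotor activity scored alongside ataxia. ED50 reported ± SEM.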

Mus musculus [9] = test: Inhibition of induction of ataxia in mouse after intraperitoneal administration; type: functional; conditions: ip
Rattus norvegicus [10] = test: Inhibition of Sidman avoidance in rats after peroral administration; type: functional; conditions: po
Outline: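 Continuous (Sidman) avoidance responding in rats with oral dosing. At least three doses per drug, four animals per dose. ED50 reported ± SEM.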

[11] = biological target: Beta-2 adrenergic receptor (Rattus norvegicus, UniProt P10608); test: Displacement of [3H]DHA (Dihydroalprenolol) from beta-2 adrenergic receptor in rat brain; type: tissue-based; outline: as §1
Sequence of Beta-2 adrenergic receptor (P10608 whole entry): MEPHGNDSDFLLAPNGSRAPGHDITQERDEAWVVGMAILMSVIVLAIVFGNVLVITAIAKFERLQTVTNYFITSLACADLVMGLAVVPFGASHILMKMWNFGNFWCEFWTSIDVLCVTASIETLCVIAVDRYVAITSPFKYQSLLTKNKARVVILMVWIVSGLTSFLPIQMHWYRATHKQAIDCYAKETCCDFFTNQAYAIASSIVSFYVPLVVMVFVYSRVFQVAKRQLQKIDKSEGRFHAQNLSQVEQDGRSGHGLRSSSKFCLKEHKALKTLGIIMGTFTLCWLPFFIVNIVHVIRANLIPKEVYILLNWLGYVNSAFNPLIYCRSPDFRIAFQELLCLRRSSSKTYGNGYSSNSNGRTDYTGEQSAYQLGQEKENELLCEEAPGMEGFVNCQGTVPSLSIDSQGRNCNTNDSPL

Mus musculus [12] = test: Inhibition of locomotor activity in mouse after intraperitoneal administration; type: functional; conditions: Mus musculus, ip; read-out: ED50

Sequence of D(1A) dopamine receptor (P18901 whole entry): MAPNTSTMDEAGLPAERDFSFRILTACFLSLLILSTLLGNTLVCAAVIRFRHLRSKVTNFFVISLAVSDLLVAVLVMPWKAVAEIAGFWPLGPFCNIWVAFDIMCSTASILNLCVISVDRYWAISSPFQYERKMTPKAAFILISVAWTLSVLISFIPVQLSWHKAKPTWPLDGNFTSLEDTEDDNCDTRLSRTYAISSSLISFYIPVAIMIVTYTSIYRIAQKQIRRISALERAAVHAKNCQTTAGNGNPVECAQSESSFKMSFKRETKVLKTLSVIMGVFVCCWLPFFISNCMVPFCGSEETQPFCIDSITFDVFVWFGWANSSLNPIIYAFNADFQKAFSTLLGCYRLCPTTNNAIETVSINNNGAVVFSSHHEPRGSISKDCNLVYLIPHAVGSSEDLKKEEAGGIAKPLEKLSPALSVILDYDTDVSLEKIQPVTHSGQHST

CCC1CN2C(C)=Nc3c(C)nn(C)c3C2=N1 (stereo not given)
IC50 (D(1A) dopamine receptor): > 10 µM | IC50 [1]: > 1 µM | IC50 [2]: > 10 µM | ED50 (Monkey): 7.25 mg/kg | IC50 [3]: > 10 µM | IC50 [4]: > 10 µM | IC50 [5]: > 10 µM | IC50 [6]: > 10 µM | IC50 [7]: > 10 µM | IC50 (Adenosine receptor A1): > 10 µM | ED50 (Rattus norvegicus [8]): 15.5 mg/kg | ED50 (Mus musculus [9]): > 100 mg/kg | ED50 (Rattus norvegicus [10]): 19.2 mg/kg | IC50 [11]: > 10 µM | ED50 (Mus musculus [12]): 23.7 mg/kg
